An excerpt weighted towards active compounds, which were near 1.5% of everything screened.
Statin myotox sup – protects C2C12 myotubes from simvastatin toxicity; ATP luminescence, 48 h; scaled: DMSO 0, geranylgeraniol control 100; rescue of ATP level, % at 7.49 µM; actives 0.78% (n = 330,000);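 active means mean ATP rescue above about 67%, or every replicate alone reaching that limit, limit read from the data, passing the limit was not always enough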;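 further: myotubes were challenged with 10 µM simvastatin during compound exposure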
Cneo AK release – Cryptococcus neoformans lysis via adenylate kinase release. C. neoformans lysis, adenylate kinase release luminescence, 4 h; normalised: neutral wells 0, clomiphene wells 100. lysis activity, % at 15 µM. actives 0.2% (n = 360,000). AID 651654;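 active means mean lysis activity across replicates of at least 80%, whatever share of replicates individually reach that level; inactive means mean lysis activity below 80%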
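Material – Cryptococcus neoformans yeast cells · Quantity – 5 × 10^6 yeast cells/mL · Buffer or medium – YPD medium · Compound – single dose · Timing – 4 h static compound exposure, 37 °C, read 1 h post-reagent · Signal – adenylate kinase release luminescence · Read-out basis – lysis from increased AK signal · Benchmarks – Clomiphene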
SUMO Mot1 rescue – inhibitors of SUMOylation pathway: yeast Mot1-301 growth rescue | S. cerevisiae Mot1-301 growth rescue, ATP luminescence, 38.5C; percent above DMSO median, 100 means doubled | growth rescue, % at 18.8 µM | actives 1% (n = 320,000) | AID 2716;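 active means every valid replicate shows activation above 250% relative to neutral control wells; inactive means the rest, any valid replicate at or below 250%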
Large screens that a line does not name were inactive; ! = repeats disagree.

CCCNC(=O)Nc1ccc2c(c1)OC[C@@H](C)N(C(=O)C1CC1)C[C@H](C)[C@@H](OC)CN(C)C2=O	none (no result: SUMO Mot1 rescue)
c1ccc2c(c1)nc(-c1ccncc1)n2CCNc1nc(CN2CCCCC2)cs1	Statin myotox sup 88
COCC(=O)Nc1ccc2c(c1)[C@H]1C[C@@H](CC(=O)NCc3ccc(Cl)cc3)O[C@@H](CO)[C@H]1O2	none (no result: SUMO Mot1 rescue)
C[C@@H]1CN([C@H](C)CO)C(=O)Cc2cc(NC(=O)C3CCCCC3)ccc2O[C@H]1CN(C)Cc1ccc(C(F)(F)F)cc1	none (no result: SUMO Mot1 rescue)
C[C@@H]1CCCCO[C@@H](CN(C)Cc2ccncc2)[C@@H](C)CN([C@H](C)CO)C(=O)c2cc(NC(=O)c3ccncc3)ccc2O1	Cneo AK release 93.3 (no result: Statin myotox sup, SUMO Mot1 rescue)
O=C(c1cccc(F)c1)N1C[C@H]2[C@@H](c3ccccc31)[C@@H](CO)N2C(=O)C1CCCCC1	none (no result: SUMO Mot1 rescue)
COc1cccc(NC(=O)C[C@@H]2CC[C@@H]3[C@H](COc4ccc(NC(C)=O)cc4C(=O)N3C)O2)c1	none (no result: SUMO Mot1 rescue)
CC(C)CCn1nnnc1CN1CCN(C(c2ccccc2)c2ccccc2)CC1	none (no result: Statin myotox sup)
CCCCc1ccc(-c2nc(N)n[nH]2)cc1	SUMO Mot1 rescue 840
CNC[C@@H]1Oc2c(NS(=O)(=O)c3cccs3)cccc2C(=O)N([C@H](C)CO)C[C@@H]1C	none (no result: SUMO Mot1 rescue)
COc1cc2c(cc1OC)C(c1ccccc1)N(C(=O)CCl)CC2 (centres undefined)	Statin myotox sup 168
CC(C)c1ccc(NCCC(=O)c2ccc(Br)cc2)cc1	SUMO Mot1 rescue 324 (no result: Statin myotox sup)
CNC[C@H]1Oc2c(NS(=O)(=O)c3cccs3)cccc2C(=O)N([C@H](C)CO)C[C@@H]1C	Cneo AK release 95.6!
Cc1cc(CNC(=O)[C@H]2C[C@@H]2[C@H](NP(=O)(c2ccccc2)c2ccccc2)c2ccccc2)nn1C	none (no result: Statin myotox sup, Cneo AK release)
CCOC(=O)c1oc2cccc(O)c2c1C	none
Cc1ccc(-c2nnc(CSc3nnc(COc4cccc5ccccc45)n3-c3ccccc3)o2)cc1	Statin myotox sup 136.1
O=C1C[C@@H]2c3c(cccc3CN1Cc1ccc(Cl)cc1)C[C@@H](O)[C@H]2O	Statin myotox sup 119 (no result: SUMO Mot1 rescue)
COC(=O)C[C@H]1CC[C@H]2[C@@H](COC[C@@H](O)CN2S(=O)(=O)c2ccc(F)cc2)O1	none (no result: SUMO Mot1 rescue)
C[C@H]1CN([C@@H](C)CO)C(=O)c2cc(Br)cnc2O[C@H]1CN(C)C(=O)C1CCOCC1	none (no result: SUMO Mot1 rescue)
CCC(=O)Nc1ccc2c(c1)C(=O)N(C)[C@@H]1CC[C@H](CC(=O)NC3Cc4ccccc4C3)O[C@@H]1CO2	none (no result: SUMO Mot1 rescue)
C[C@@H]1CN([C@H](C)CO)C(=O)c2cc(C#CC3CC3)cnc2O[C@@H]1CN(C)C(=O)c1ccncc1	none (no result: Cneo AK release, SUMO Mot1 rescue)
Fc1ccc2cc(-c3ccsc3)ncc2c1	SUMO Mot1 rescue 282
COCCNC(=O)C[C@H]1C[C@H]2c3cc(NS(=O)(=O)c4ccc(F)cc4)ccc3O[C@H]2[C@@H](CO)O1	none (no result: SUMO Mot1 rescue)
C[C@@H]1CCCCO[C@@H](CN(C)S(=O)(=O)c2ccc(F)cc2)[C@@H](C)CN([C@@H](C)CO)C(=O)c2cc(NS(=O)(=O)c3cn(C)cn3)ccc2O1	none (no result: Statin myotox sup, SUMO Mot1 rescue)
CSc1ccccc1NC(=O)CSc1nnc(CNC(=O)c2ccccc2F)n1C	SUMO Mot1 rescue 307.6
O=C(NCC1CC1)[C@H]1[C@H](CO)[C@H]2Cn3c(ccc(C4=CCCCC4)c3=O)[C@H]2N1Cc1ccccc1F	none (no result: SUMO Mot1 rescue)
C[C@@H]1CN([C@@H](C)CO)C(=O)c2cc(NC(=O)Nc3ccc(C(F)(F)F)cc3)ccc2O[C@@H](C)CCCCO[C@H]1CN(C)Cc1ccncc1	none (no result: Statin myotox sup, SUMO Mot1 rescue)
CCOC(=O)CCP(=O)(O)C(O)c1ccccc1 (centres undefined)	none
COc1ccccc1NC(=O)c1nn(-c2ccc(F)c(F)c2)ccc1=O	none (no result: Statin myotox sup)
Cc1ccc(-c2ccc3c(c2)O[C@H](CN(C)Cc2cccnc2)[C@@H](C)CN([C@@H](C)CO)S3(=O)=O)cc1	none (no result: SUMO Mot1 rescue)
COc1ccc(C2CC(=O)c3cnc(N)nc3C2)c(OC)c1 (centres undefined)	Statin myotox sup 106 (no result: SUMO Mot1 rescue)
COc1cccc(/C=N/n2c(N)nc3ccccc32)c1OC	none
COC(=O)c1sccc1NC(=S)N1CCC(C(N)=O)CC1	none (no result: Cneo AK release)
COc1ccc(-c2cn(CC[C@H]3CC[C@H](NC(=O)CCN4CCCCC4)[C@@H](CO)O3)nn2)cc1	none (no result: SUMO Mot1 rescue)
Cc1cccc(C)c1NC(=O)/C(C#N)=C/c1cccs1	Statin myotox sup 84.2
Cc1ccc(NC(=O)c2cccc(N3C(=O)C4C5CCC(C5)C4C3=O)c2)c(C)c1 (centres undefined)	SUMO Mot1 rescue active (no result: Statin myotox sup, Cneo AK release)
O=C(Nc1ccc2nc(-c3cccnc3)[nH]c2c1)C1CCCCC1	none
C[C@@H]1CCCCO[C@H](CN(C)S(=O)(=O)c2cn(C)cn2)[C@@H](C)CN([C@@H](C)CO)C(=O)c2cc(NC(=O)C3CCCCC3)ccc2O1	none (no result: SUMO Mot1 rescue)
CCC(=O)N1C[C@H](C)[C@H](OC)CN(C)C(=O)c2ccc(NC(=O)c3cc(C)on3)cc2OC[C@H]1C	none (no result: SUMO Mot1 rescue)
